Measurements from different studies.
Read-out: enzyme activity
Action: inhibitor
PDGFRA: Platelet-derived growth factor receptor alpha (PDGFRA, Homo sapiens, UniProt P16234)
PDGFRA D842V: Platelet-derived growth factor receptor alpha (PDGFRA, Homo sapiens, UniProt P16234, D842V)

CN1CC(Oc2cnc(C#N)cc2-c2ccn3nc(NC(=O)C4CC4)cc3c2)C1  inhibition (PDGFRA; 1 µM): 4%
CNCc1ccc(-c2cc(-c3nc(-c4ccc(S(=O)(=O)C(C)C)cc4)cnc3N)on2)cc1  inhibition (PDGFRA; 0.4 µM): 0%
COc1cc(-c2cc(-c3ccc(N4CCNCC4)cc3)cnc2N)cc(OC)c1OC  inhibition (PDGFRA D842V; 0.1 µM): 54%
CNC(=O)c1cc2c(Oc3ccc(NC(=O)C4(C(=O)Nc5ccc(F)cc5)CC4)cc3)ccnc2cc1OC  inhibition (PDGFRA D842V; radiometric; 1 µM): 73%
COc1cc2ncnc(Nc3ccc(Oc4ccccc4)cc3C)c2cc1OC  inhibition (PDGFRA D842V; 1 µM): -1%
CC/C(=N\NC(=O)NCc1cccc(O)c1)c1ccc(O)c(C)c1O  inhibition (PDGFRA; 0.1 µM): 6.7%
CNC(=O)c1cc(Oc2ccc(NC(=O)Nc3ccc(Cl)c(C(F)(F)F)c3)cc2)ccn1  inhibition (Platelet-derived growth factor receptor alpha (PDGFRA, Homo sapiens, UniProt P16234, V561D); 0.3 µM): 99%
CCCS(=O)(=O)Nc1ccc(F)c(C(=O)c2c[nH]c3ncc(-c4ccc(Cl)cc4)cc23)c1F  inhibition (PDGFRA; 1 µM): < 10%
COc1cc2ncnc(Nc3ccc(Oc4ccccc4)c(C)c3C)c2cc1OC  inhibition (PDGFRA; 1 µM): 6%
O=C(CSc1nc2nccnc2c(=O)n1CCc1ccccc1)Nc1nccs1  inhibition (PDGFRA; 10 µM): 16%
